Active and inactive are the calls of the source. No cut-off for these calls is given here.
Columns and labels:
SW-620 [1] = assay: Cell cycle arrest in human SW620 cells assessed as accumulation at G0/G1 phase at 2 uM after 48 hrs using propidium iodide staining by flow cytometry (reference value: 47.8 +/- 1.2%); type: functional
SW-620 [2] = assay: Cell cycle arrest in human SW620 cells assessed as accumulation at G0/G1 phase at 5 uM after 48 hrs using propidium iodide staining by flow cytometry (reference value: 47.8 +/- 1.2%); type: functional
HCT-116 [3] = assay: Cytotoxicity against human HCT116 cells assessed as cell viability at 0.1 to 2 uM after 24 to 72 hrs; type: functional, cell-based
In short: (§1)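 Cells seeded at 10^5 per well in RPMI 1640/10% FBS at 37 °C. Subconfluent cells exposed to 0, 0.1, 0.5, 1, 2, 5 or 10 μM for 48 h, or to 10 μM for 24, 48 and 72 h; ethanol vehicle, at most 0.01% v/v final. Cells trypsinized and counted by hemocytometer. Viability as % of control, means ± SD, three experiments in triplicate.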

HCT-116 [4] = assay: Induction of apoptosis in human HCT116 cells at 10 uM after 48 hrs using Annexin V-FITC and propidium iodide staining by flow cytometry (reference value: 7.6 +/- 3%); type: functional
In short: (§2)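 Subconfluent cells in RPMI 1640 + 10% FBS treated with 0–10 μM for 48 h. Harvested cells incubated 10 min with FITC-annexin V/PI, then analysed by flow cytometry (488/525 nm for annexin V-FITC, 488/675 nm for PI). Reported as % apoptotic cells, means ± SD of three experiments in triplicate.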

SW-620 [5] = assay: Cytotoxicity against human SW620 cells at 0.5 to 10 uM; type: functional, cell-based; settings: TDE = time-dependent effect
In short: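 SW-620 cells seeded at 10^5 per well in RPMI 1640 + 10% FBS at 37 °C, then treated when subconfluent with 0–10 μM for 48 h (or 10 μM for 24–72 h). Ethanol vehicle, at most 0.01% v/v final. Cells trypsinized and counted on a hemocytometer. Result given as % of control, means ± SD of three experiments in triplicate.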

HCT-116 [6] = assay: Induction of apoptosis in human HCT116 cells expressing p21 siRNA assessed as change in cell morphology at 10 uM after 24 hrs by phase-contrast microscopic analysis; type: functional, cell-based
In short: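 Cells plated at 5 × 10^4 per well and transfected with 100 nM scrambled or p21 siRNA in OPTI-MEM for 4 h. Complete RPMI medium was added and cells grown a further 24 h, then exposed to 10 μM for 24 h. Viability measured by direct count after trypan blue staining. Morphology viewed by phase-contrast at 200×. Means ± SD, three experiments in triplicate.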

HCT-116 [7] = assay: Cell cycle arrest in human HCT116 cells assessed as accumulation at S phase after 48 hrs using propidium iodide staining by flow cytometry; type: functional, cell-based
SW-620 [8] = assay: Induction of apoptosis in human SW620 cells at 10 uM after 48 hrs using Annexin V-FITC and propidium iodide staining by flow cytometry (reference value: 3.8 +/- 2.1%); type: functional; in short: as §2
SW-620 [9] = assay: Decrease of Cdk2 expression in human SW620 cells after 24 hrs by immunoblotting; type: functional, cell-based
In short: (§3)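 HCT-116 or SW-620 cells exposed to 0–10 μM for 24 h. Cells lysed in Tris/NaCl/EDTA/1% Triton X-100 buffer with protease and phosphatase inhibitors at 4 °C, protein measured by BCA. Lysates run on 10–12.5% SDS-PAGE and immunoblotted, ECL detection. Cdk2, cyclin A and cyclin E antibodies used at 1:500; β-actin as loading control.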

SW-620 [10] = assay: Cell cycle arrest in human SW620 cells assessed as accumulation at S phase after 48 hrs using propidium iodide staining by flow cytometry; type: functional, cell-based
HCT-116 [11] = assay: Cell cycle arrest in human HCT116 cells assessed as accumulation at G2/M phase at 10 uM after 48 hrs using propidium iodide staining by flow cytometry (reference value: 7.1 +/- 0.3%); type: functional
HCT-116 [12] = assay: Cytotoxicity against human HCT116 cells assessed as inhibition of cell viability at 10 uM after 24 hrs; settings: HCT-116, 24 h
HCT-116 [13] = assay: Cell cycle arrest in human HCT116 cells assessed as accumulation at G2/M phase at 0.1 uM after 48 hrs using propidium iodide staining by flow cytometry (reference value: 7.1 +/- 0.3%); type: functional
HCT-116 [14] = assay: Cytotoxicity against human HCT116 cells assessed as cell viability at 10 uM after 48 to 72 hrs; type: functional, cell-based; in short: as §1
HCT-116 [15] = assay: Cell cycle arrest in human HCT116 cells assessed as accumulation at S phase at 0.1 uM after 48 hrs using propidium iodide staining by flow cytometry (reference value: 36.3 +/- 1.7%); type: functional
SW-620 [16] = assay: Induction of apoptosis in human SW620 cells assessed as increase of Bax protein expression after 24 hrs by immunoblotting; type: functional, cell-based
In short: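 HCT-116 or SW-620 cells treated with 0–10 μM for 24 h, lysed, and run on 15% SDS-PAGE immunoblots. Probed for Bcl-2 (1:1000), Bax (1:500), caspase-9/-3 and their cleaved forms (1:1000), and β-actin (1:1000). Bands quantified by densitometry; means ± SD of three experiments in duplicate.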

SW-620 [17] = assay: Antitumor activity against human SW620 cells xenografted in BALB/c-nude mouse assessed as reduction of tumor volume at 100 mg/kg, po administered every other day from day 2 to 21; type: functional, organism-based; parameters: dose 100 mg/kg
In short: (§4)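 Male BALB/c-nude mice; 2 × 10^6 tumour cells in 0.2 mL PBS injected intradermally into the flank on day 0, n = 10 per group. Oral dosing every other day for 3 weeks, starting 2 days after inoculation. Caliper tumour volume = (width)2 × length/2, measured periodically. Tumours excised and weighed at day 21. Means ± SE.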

HCT-116 [18] = assay: Cytotoxicity against human HCT116 cells after 24 to 72 hrs; type: functional, cell-based; in short: as §1
HCT-116 [19] = assay: Decrease of cyclin E expression in human HCT116 cells after 24 hrs by immunoblotting; type: functional, cell-based; in short: as §3
HCT-116 [20] = assay: Antitumor activity against human HCT116 cells xenografted in BALB/c-nude mouse assessed as reduction of tumor weight at 100 mg/kg, po administered every other day from day 2 to 21 (reference value: 469 mg); type: functional; in short: as §4
HCT-116 [21] = assay: Increase of p21 expression in human HCT116 cells at 0.1 to 10 uM after 24 hrs by immunoblotting; type: functional, cell-based
In short: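 HCT-116 or SW-620 cells treated with 0–10 μM for 24 h. Lysates probed for p21 by SDS-PAGE immunoblotting with ECL detection; β-actin as loading control.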

SW-620 [22] = assay: Cell cycle arrest in human SW620 cells assessed as accumulation at G0/G1 phase at 10 uM after 48 hrs using propidium iodide staining by flow cytometry (reference value: 47.8 +/- 1.2%); type: functional
HCT-116 [23] = assay: Cytotoxicity against human HCT116 cells expressing p21 siRNA at 10 uM after 24 hrs by trypan blue staining; type: functional, cell-based
In short: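 Cells plated at 5 × 10^4 per well and transfected 4 h with 100 nM p21 or scrambled siRNA in OPTI-MEM, then grown 24 h in complete medium. Exposed to 10 μM for 24 h. Viability by trypan blue exclusion and direct counting. Means ± SD, three experiments in triplicate, compared with the scrambled-siRNA group.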

SW-620 [24] = assay: Decrease of cyclin A expression in human SW620 cells after 24 hrs by immunoblotting; type: functional, cell-based; in short: as §3

With `CC(C)c1cccc(=O)c(O)c1` [HINOKITIOL] the Activity (SW-620 [1]) was 43.1%, the Activity (SW-620 [2]) was 40.8% and the Activity (HCT-116 [3]) was “Active”. For the same compound, the Activity (HCT-116 [4]) was 24.7%, the Activity (SW-620 [5]) was “tde” and the Activity (HCT-116 [6]) was “inactive”. For the same compound, the Activity (HCT-116 [7]) was “Dose-dependent effect”, the Activity (SW-620 [8]) was 80.3% and the Activity (SW-620 [9]) was “Dose-dependent effect”. For the same compound, the Activity (SW-620 [10]) was “Dose-dependent effect”, the Activity (HCT-116 [11]) was 7.4% and the inhibition of viability at 10 µM (HCT-116 [12]) was 27%. The Activity (HCT-116 [13]) was 7.5%, the Activity (HCT-116 [14]) was “Active” and the Activity (HCT-116 [15]) was 34.4%. For the same compound, the Activity (SW-620 [16]) was “Dose-dependent effect”, the Activity (SW-620 [17]) was “Active” and the IC50 (HCT-116 [18]) was 4.5 µM. The “growth inhibition (GI)” value (HCT-116 [18]) was “Dose-dependent effect”, the Activity (HCT-116 [19]) was “Dose-dependent effect” and the Activity (HCT-116 [20]) was 245 mg. For the same compound, the Activity (HCT-116 [21]) was “Active”, the Activity (SW-620 [22]) was 11.5% and the Activity (HCT-116 [23]) was “inactive”. The Activity (SW-620 [24]) was “Dose-dependent effect”.

From ChEMBL document CHEMBL3091462 (J Nat Prod, 2013)
